Screening data deposited in PubChem BioAssay by several laboratories.
T cell modulator: modulators of CD8 T cell-vesicle binding, primary screen, mouse 2C CD8+ T cells, flow cytometry; 2C CD8+ T cell-vesicle binding; active compounds read low; response (vesicle binding), % at 7 µM; actives 0.068% (n = 330,000);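 active = response, share of CD8 T cells binding vesicles, and their 90th percentile fluorescence all below set limits, cut at about 80% in these data, passing the limit was not always enough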;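 note: values below 100% mean blocked vesicle binding to the CD8+ T cells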
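Also added: QL9-peptide-loaded Drosophila micro-vesicles bearing Ld, ICAM-1 and B7-1; Test system: purified 2C TCR transgenic mouse naive CD8+ T cells; Measured by: cytometric PE anti-B7-1 and Alexa647 anti-CD8 signals after 1% paraformaldehyde fixation; Timing: binding step 1.5 h, 37 °C, antibody labelling 20 min, ice.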
Fh CTSL1 inh: Fasciola hepatica cathepsin L1 inhibitors, primary screen, counter-screen for PFM18AAP inhibitor project, biochemical, QFRET, fluorogenic peptide substrate; inhibition, % at 5.96 µM; actives 0.49% (n = 300,000); recombinant F. hepatica cathepsin L1, Z-Leu-Arg-MCA fluorescence;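 active = inhibition above the mean of all tested compounds plus 3 SD, set per screening campaign, cut at about 17% in these data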;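 note: 0% = plate median of test compound wells and 100% = 1 µM Z-Phe-Ala-diazomethylketone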
p-CIP stab down: p/CIP-EGFP fusion destabilizers, primary screen, fluorescence, F442A cells. actives 0.01% (n = 290,000). decrease of EGFP signal, % at 10 µM. Q05BA5. 16 h;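 active = EGFP signal decrease of at least 30% at 10 µM or well 3 SD below plate mean, unless failing retest; inactive = the rest, including hits failing retest or dose response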
SUMO HTRF inh: inhibitors of in vitro SUMOylation cascade, primary screen, biochemical, HTRF, uHTS. HTRF SUMOylation assay, SAE1/SAE2 + UBC9. inhibition, % at 35 µM. actives 0.36% (n = 290,000). AID 2006, 2009; in the data active = inhibition above about 50%, passing the limit was not always enough
Target sequence (P63279 whole entry, looked up): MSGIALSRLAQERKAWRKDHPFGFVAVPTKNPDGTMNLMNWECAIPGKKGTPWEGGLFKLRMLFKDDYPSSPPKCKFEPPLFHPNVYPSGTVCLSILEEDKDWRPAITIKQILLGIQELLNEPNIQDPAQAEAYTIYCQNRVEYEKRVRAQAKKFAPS
IMP-1 inh: IMP-1 metallo-beta-lactamase inhibitors, primary screen, biochemical, epi-absorbance readout, Pseudomonas aeruginosa enzyme; inhibition, % at 5.6 µM; actives 0.45% (n = 290,000); purified IMP-1, nitrocefin hydrolysis, epi-absorbance fluorescence; metallo-beta-lactamase IMP-1 (Pseudomonas aeruginosa);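 active = inhibition above the mean plus 3 SD of all compounds in the same screening run, cut at about 4.5% in these data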;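 note: 0% = IMP-1 with DMSO and 100% = DMSO wells lacking enzyme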
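System: purified recombinant IMP-1 beta-lactamase. Medium: Zinc- and detergent-supplemented HEPES buffer, pH 7.1. Compound: one 5.6 µM dose […]. Schedule: 15 min preincubation plus 25 min reaction at 25 °C. Technique: Epi-absorbance fluorescence, 480 nm excitation, 530 nm emission.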
VIM-2 inhibitor: VIM-2 metallo-beta-lactamase inhibitors, primary screen, biochemical, epi-absorbance readout, Pseudomonas aeruginosa enzyme; purified VIM-2, nitrocefin hydrolysis, epi-absorbance fluorescence; inhibition, % at 5.6 µM; actives 0.89% (n = 290,000); AID 1527, 2009;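 active = inhibition above the mean of all tested compounds plus 3 SD, cutoff set per screening run, cut at about 7.5% in these data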;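 note: red hydrolysis product quenches plate fluorescence so inhibitors raise well fluorescence; 0% = enzyme with DMSO and 100% = DMSO without enzyme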
* marks the source's active call; other numbers are inactive results. Shown are actives, neighbours in structure and some others; about 1.9% of the full set was active somewhere.

Results for CC(C)(C)c1cc(NC(=O)CCl)n(-c2ccccc2)n1 ?
T cell modulator: 272; Fh CTSL1 inh: 57*; p-CIP stab down: 19; SUMO HTRF inh: -2; IMP-1 inh: -3; VIM-2 inhibitor: -3

Results for Cc1ccc(S(=O)(=O)N2CCCCC2)cc1NS(=O)(=O)c1cccc(C(=O)O)c1 ?
T cell modulator: 207; Fh CTSL1 inh: -3; p-CIP stab down: -5; SUMO HTRF inh: -4; IMP-1 inh: -3; VIM-2 inhibitor: -2

Results for COC/C=C/C1=CC2=CC(=O)C(C)(OC(=O)c3cnc4ccccc4n3)C(=O)C2=CN1c1ccc(CO)cc1 (stereo not given) ?
T cell modulator: 555; Fh CTSL1 inh: -2; p-CIP stab down: 13; SUMO HTRF inh: 58*; IMP-1 inh: -4; VIM-2 inhibitor: -1

What do the screens show for `CN1CCN(C(=O)c2cnn3c(C(F)(F)F)cc(-c4cccs4)nc23)CC1`?
T cell modulator: 204; Fh CTSL1 inh: -7; p-CIP stab down: -3; SUMO HTRF inh: 12; IMP-1 inh: -4; VIM-2 inhibitor: 8.6*

How did O=C(CCl)Nc1cccc(Oc2cnccn2)c1 do in these assays?
T cell modulator: 285; Fh CTSL1 inh: 56*; p-CIP stab down: -4; SUMO HTRF inh: 1; IMP-1 inh: -1; VIM-2 inhibitor: -2

What do the screens show for `CSc1nc(N(C)CCO)c2sc3nc(-c4ccco4)c4c(c3c2n1)CCC4`?
T cell modulator: 387; Fh CTSL1 inh: 22*; p-CIP stab down: -4; SUMO HTRF inh: 39; IMP-1 inh: 11*; VIM-2 inhibitor: 1

How did Oc1oc(-c2ccccc2Br)nc1C=Nc1ccc(Br)cn1 do in these assays?
T cell modulator: 166; Fh CTSL1 inh: 63*; p-CIP stab down: -10; SUMO HTRF inh: 46; IMP-1 inh: -3; VIM-2 inhibitor: -2

What do the screens show for `O=C(COc1ccc(Cl)cc1)NNC(=O)CSc1nncs1`?
T cell modulator: 660; Fh CTSL1 inh: -9; p-CIP stab down: 18; SUMO HTRF inh: 5; IMP-1 inh: -4; VIM-2 inhibitor: -2

Results for Cc1ccc(C(CNS(=O)(=O)c2ccc(F)cc2C)N2CCN(C)CC2)cc1 (stereo not given) ?
T cell modulator: 570; Fh CTSL1 inh: 2

What do the screens show for `COCCSc1nnc(NC(=O)COc2ccc3c(c2)OCO3)s1`?
T cell modulator: 318; Fh CTSL1 inh: -3; p-CIP stab down: 2; SUMO HTRF inh: -7; IMP-1 inh: 1; VIM-2 inhibitor: 0

What do the screens show for `CC1CCN(Cc2cc(=O)oc3cc4c(cc23)CCCC4)CC1`?
T cell modulator: 333; Fh CTSL1 inh: 0; p-CIP stab down: -11; SUMO HTRF inh: 8; IMP-1 inh: 0; VIM-2 inhibitor: -1

Results for COc1ccccc1N(CC(=O)NCCN1CCOCC1)S(=O)(=O)c1ccccc1 ?
T cell modulator: 319; Fh CTSL1 inh: -2; p-CIP stab down: -1; SUMO HTRF inh: 16; IMP-1 inh: -1; VIM-2 inhibitor: -1

Results for CC1(C)Cc2c(sc3nc(NCCN4CCOCC4)n4ncnc4c23)CO1 ?
T cell modulator: 410; Fh CTSL1 inh: 0; p-CIP stab down: -4; SUMO HTRF inh: 4; IMP-1 inh: 16*; VIM-2 inhibitor: 7

Results for Cc1ccc(S(=O)(=O)CCC(=O)c2ccc(F)cc2)cc1 ?
T cell modulator: 157; Fh CTSL1 inh: 43*; p-CIP stab down: 1; SUMO HTRF inh: 11; IMP-1 inh: -4; VIM-2 inhibitor: -2

How did COc1cccc(/C=C(\CC(=O)O)c2nc3ccccc3s2)c1 do in these assays?
T cell modulator: 528; Fh CTSL1 inh: 5; p-CIP stab down: 5; SUMO HTRF inh: 16; IMP-1 inh: -2; VIM-2 inhibitor: 3

What do the screens show for `Cc1cccc(NC2=C/C(=N/S(=O)(=O)c3cccs3)c3ccccc3C2=O)c1`?
T cell modulator: 217; Fh CTSL1 inh: 54*; p-CIP stab down: -17; SUMO HTRF inh: 24; IMP-1 inh: -1; VIM-2 inhibitor: 1

How did O=C(COC(=O)c1c2c(nc3ccccc13)CCCC2)Nc1ccc2c(c1)OCO2 do in these assays?
T cell modulator: 140; Fh CTSL1 inh: 1; p-CIP stab down: -4; SUMO HTRF inh: -2; IMP-1 inh: -3; VIM-2 inhibitor: -3

Results for S=c1[nH]nc(CCc2nc3ccccc3[nH]2)n1-c1cccc(Cl)c1 ?
T cell modulator: 364; Fh CTSL1 inh: 2; p-CIP stab down: -15; SUMO HTRF inh: 15; IMP-1 inh: -2; VIM-2 inhibitor: 7.7*

Results for COc1ccc(OC)c(NC(=O)CCn2ccnc2)c1 ?
T cell modulator: 244; Fh CTSL1 inh: -2; p-CIP stab down: 4; SUMO HTRF inh: -14; IMP-1 inh: -4; VIM-2 inhibitor: -4

What do the screens show for `Oc1ccc(N=C/C=C/c2cccc(Br)c2)cc1-c1nc2ccccc2s1`?
T cell modulator: 663; Fh CTSL1 inh: -2; p-CIP stab down: 9; SUMO HTRF inh: 38; IMP-1 inh: -1; VIM-2 inhibitor: -1

How did COc1ccc(N2C(=O)[C@@H]3[C@H](C2=O)[C@H]2c4ccccc4C=CN2[C@@H]3C(=O)Nc2ccccc2)cc1 do in these assays?
T cell modulator: 177; Fh CTSL1 inh: 0; p-CIP stab down: -6; SUMO HTRF inh: 21; IMP-1 inh: 42*; VIM-2 inhibitor: 1

Results for CC(C)[C@H](NC(=O)c1ccccc1Cl)C(=O)OCc1cc(=O)n2cc(Br)ccc2n1 ?
T cell modulator: 235; Fh CTSL1 inh: 7; p-CIP stab down: 3; SUMO HTRF inh: 4; IMP-1 inh: -3; VIM-2 inhibitor: -2

What do the screens show for `Cc1ccc(C)c(S(=O)(=O)N2C(=S)NC(=O)C2C(C)C)c1` (stereo not given)?
T cell modulator: 396; Fh CTSL1 inh: 17*; p-CIP stab down: -6; SUMO HTRF inh: -8; IMP-1 inh: -1; VIM-2 inhibitor: -2

Results for O=C1C(=O)N(CCCO)C(c2ccc(Br)cc2)/C1=C(\O)c1ccc(Br)cc1 (stereo not given) ?
T cell modulator: 396; Fh CTSL1 inh: 3; p-CIP stab down: -8; SUMO HTRF inh: 20; IMP-1 inh: -2; VIM-2 inhibitor: -1

Results for COc1cnc(-c2ccccc2)nc1Oc1ccc(Cl)cc1C ?
T cell modulator: 556; Fh CTSL1 inh: 19*; p-CIP stab down: -16; SUMO HTRF inh: -1; IMP-1 inh: 0; VIM-2 inhibitor: -3

How did CSc1nnc(-c2ccco2)c(-c2ccco2)n1 do in these assays?
Fh CTSL1 inh: 53*; p-CIP stab down: -7; IMP-1 inh: -3; VIM-2 inhibitor: -1

Results for CCc1ccc(NC(=O)CS(=O)CC(=O)Nc2ccc(N3CCOCC3)cc2)cc1 (stereo not given) ?
T cell modulator: 205; Fh CTSL1 inh: -6; p-CIP stab down: 10; SUMO HTRF inh: 8; IMP-1 inh: 36*; VIM-2 inhibitor: -1
